Laboratory results taken from ChEMBL document CHEMBL1151248, “New lignans from the roots of Valeriana prionophylla with antioxidative and vasorelaxant activities” (2004).

How the values were obtained:
[1] = Antioxidant activity assessed as ABTS radical scavenging activity after 1 min by TEAC method
[2] = Antioxidant activity against iodophenol-induced chemiluminescence by horseradish peroxidase/perborate/luminol system; format: functional
Method in brief: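 Total antioxidant capacity read by enhanced chemiluminescence. Reagent was assay buffer plus tablets A and B, which supply luminol, p-iodophenol enhancer and perborate oxidant. Values come from a Trolox standard curve (Trolox 20 μg mL⁻¹ in H2O) and are reported as mM Trolox equivalent; n=3.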

Aorta [3] = assay: Vasorelaxant activity on Wistar rat aorta ring assessed as inhibition of phenylephrine-induced contraction at 100 uM in absence of endothelium; format: functional; set-up: scale not given: the % may be the effect or the level left
Aorta [4] = assay: Vasorelaxant activity on Wistar rat aorta ring assessed as inhibition of phenylephrine-induced contraction at 100 uM in presence of endothelium; format: functional; set-up: scale not given: the % may be the effect or the level left

With `COc1cc([C@H]2OC[C@@H]3[C@@H](c4ccc(O[C@@H]5O[C@H](CO)[C@@H](O)[C@H](O)[C@H]5O)c(OC)c4)OC[C@]23O)ccc1O` as the compound, how does the Activity [1] read?
The Activity was 2.51 mM.

What about the Activity [2] of the same compound?
Its Activity is 1.44 mM.

What about the Activity (Aorta [3]) of the same compound?
Its Activity is 1.7%.

And the Activity (Aorta [4])?
The Activity was 2.5%.

Which Activity [1] does the source give for `COc1cc([C@H]2OC[C@]3(O)[C@@H](c4ccc(O)c(OC)c4)OC[C@H]23)ccc1O` here?
The Activity was 5.1 mM.

And the Activity [2]?
The Activity was 6.31 mM.

What about the Activity (Aorta [3]) of the same compound?
Its Activity is 29%.

And the Activity (Aorta [4])?
Its Activity is 24.4%.

With `COc1cc([C@H]2OC[C@]3(O)[C@@H](c4ccc(O[C@@H]5O[C@H](CO)[C@@H](O)[C@H](O)[C@H]5O)c(OC)c4)OC[C@]23O)ccc1O` as the compound, how does the Activity [1] read?
The Activity was 2.92 mM.

And the Activity [2]?
Its Activity is 1.84 mM.

What about the Activity (Aorta [3]) of the same compound?
The Activity was 0%.

What about the Activity (Aorta [4]) of the same compound?
Its Activity is 20.4%.

What does the source list for `C[C@@H]1O[C@@H](O[C@@H]2[C@@H](O)[C@H](OCCc3ccc(O)c(O)c3)O[C@H](CO)[C@H]2OC(=O)/C=C/c2ccc(O)c(O)c2)[C@H](O)[C@H](O)[C@H]1O`?
Activity [1]: 5.3 mM; Activity [2]: 8.2 mM

Which Activity [1] does the source give for `COc1cc([C@H]2OC[C@]3(O)[C@@H](c4ccc(O)c(OC)c4)OC[C@]23O)ccc1O` [PRINSEPIOL] here?
The Activity was 5.33 mM.

And the Activity [2]?
The Activity was 6.7 mM.

And the Activity (Aorta [3])?
Its Activity is 5.3%.

And the Activity (Aorta [4])?
The Activity was 29.3%.
